The structures appear in SMILES notation. Calls of active or inactive are those of the source. The calls are words filed in the database; no cut-off is given here.

What is called IC50 is the concentration that inhibits the measured activity by half. What is called EC50 is the concentration needed to bring the measured effect to its halfway point.

Experiment [1] deals with SCC-4. The experiment in a line: Induction of autophagy in human SCC-4 cells assessed as increase in LC3-II to LC3-I ratio at 10 uM in absence of EBSS measured after 3 hrs by Western blot analysis. In kind it is functional, cell-based. The method in brief:
(§1)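 SCC4 cells were pre-incubated with or without EBSS for 30 min, then given 10 μM compound, with 10 μM chloroquine as reference, for 3 h. LC3-I/II was assessed by Western blot with GAPDH loading control. The LC3-II/LC3-I ratio came from densitometry, as mean ± SEM of four experiments, with an unpaired one-tailed t-test.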

Experiment [2] deals with SCC-4. The experiment in a line: Induction of autophagy in human SCC-4 cells assessed as increase in LC3-II to LC3-I ratio at 10 uM incubated for 30 mins in presence of EBSS followed by compound addition and measured after 3 hrs by Western blot analysis. In kind it is functional, cell-based. The gist of the method:
as §1
(In general: A western blot detects proteins with antibodies after separation by electrophoresis.)

The test system of the next experiment is Ca9-22. The experiment in a line: Cytotoxicity against human Ca9-22 cells assessed as reduction in cell viability measured after 48 hrs by alamar blue viability assay. In kind it is functional, cell-based. Conditions: Ca9-22, 48 h. The method in brief:
(§2)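 Oral squamous carcinoma cells were exposed for 48 h to at least 8 increasing concentrations. Viability was read by AlamarBlue. IC50 is the concentration that halves viability, taken as the mean ± SD of at least three independent experiments.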

Experiment [3] in a line: Induction of Pro-apoptosis in human HL-60 cells assessed as increase in apoptotic cells at 10 uM after 48 hrs by Annexin-V/PI-staining based flow cytometry. In kind it is functional. For orientation: In flow cytometry, cells or beads pass a laser one at a time.
The test system of experiment [4] is SCC-4. Nature of the experiment: Cytotoxicity against human SCC-4 cells assessed as reduction in cell viability measured after 48 hrs by alamar blue viability assay. In kind it is functional, cell-based. The conditions noted are these: SCC-4, 48 h. The gist of the method: as §2
(In general: The colour change of resazurin is a common sign of viable cells or microbes.)

The next experiment concerns Emu-TCL1. Nature of the experiment: Induction of apoptosis in mouse Emu-TCL1 cells model of CLL assessed as mitochondrial membrane depolarization at 10 uM after 48 hrs by TMRM dye based flow cytometric analysis. In kind it is functional, cell-based. The gist of the method:
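Splenocytes from Eμ-TCL1 leukaemic mice were treated with 10 μM or DMSO vehicle for 48 h, then TMRM-loaded. Flow cytometry gave the percentage of TMRM-low cells as mean ± SD (n = 3).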

Experiment [5] concerns HL-60. The experiment in a line: Induction of autophagy in human HL-60 cells assessed as increase in p62 protein level at 10 uM […] by Immunoblotting analysis. In kind it is functional, cell-based.
Experiment [6] deals with HL-60. The experiment in a line: Induction of autophagy in human HL-60 cells assessed as increase in LC3-II protein level at 10 uM measured up to 1 hr by Immunoblotting analysis. In kind it is functional, cell-based.
Experiment [7] has as its target Nuclear factor NF-kappa-B complex (Homo sapiens) (UniProt Q00653+P19838+Q04206). The experiment in a line: Inhibition of NF-kappaB phosphorylation in human HL-60 cells at 10 uM measured after 2 hrs by Immunoblotting analysis. In kind it is cell-based. The gist of the method:
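HL-60 cells were treated at 10 μM or with DMSO vehicle for 2 h. Phospho-NF-κB and phospho-Erk1/2 were immunoblotted and quantified by densitometry relative to β-tubulin. Data are mean ± SD (n = 2), analysed by one-way ANOVA.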

Experiment [8] can be described thus: Induction of Pro-apoptosis in human HL-60 cells assessed as increase in apoptotic cells at 10 uM after 24 hrs by TMRM dye based flow cytometric analysis. In kind it is functional.
Experiment [9] deals with HL-60. Nature of the experiment: Induction of autophagy in human HL-60 cells assessed as increase in LC3-II protein level at 10 uM in presence of chloroquine […] by Immunoblotting analysis. In kind it is functional, cell-based.
The next experiment relates to NIH3T3. The experiment in a line: Cytotoxicity against mouse NIH3T3 cells assessed as inhibition of cell growth measured after 24 hrs by neutral red uptake assay. In kind it is functional, cell-based. The conditions noted are these: NIH3T3, 24 h. The gist of the method:
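Neutral red uptake viability test. NIH3T3 fibroblasts or primary human oral epithelial cells were exposed to compound at 0.1 to 120 μM. EC50 was derived, with SD below 5%.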

A short description of experiment [10]: Induction of Pro-apoptosis in human HL-60 cells assessed as increase in apoptotic cells at 25 uM after 24 hrs by TMRM dye based flow cytometric analysis. In kind it is functional.
Experiment [11] can be described thus: Cytotoxicity against human SKGT4 cells assessed as inhibition of cell growth measured after 72 hrs by MTT assay. In kind it is functional, cell-based. The conditions noted are these: SKGT4, 72 h. The gist of the method: (§3)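 Oesophageal adenocarcinoma lines were exposed to at least 8 increasing concentrations for 72 h. Viability was measured by MTT. IC50 is the mean ± SD of at least three independent experiments.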

In a further experiment the test system is OE19. The experiment in a line: Cytotoxicity against human OE19 cells assessed as inhibition of cell growth measured after 72 hrs by MTT assay. In kind it is functional, cell-based. The conditions noted are these: OE19, 72 h. The method in brief: as §3
In experiment [12] the test system is KYSE-520 cell line. The experiment in a line: Cytotoxicity against human KYSE520 cells assessed as inhibition of cell growth measured after 72 hrs by alamar blue viability assay. In kind it is functional, cell-based. The conditions noted are these: KYSE-520, 72 h. The gist of the method: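 KYSE-520 oesophageal cells were exposed to at least 8 increasing concentrations for 48 h or 72 h. Viability was read out to give IC50, as the mean ± SD of at least three independent experiments.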

The subject of the next experiment is OE33. Nature of the experiment: Cytotoxicity against human OE33 cells assessed as inhibition of cell growth measured after 72 hrs by MTT assay. In kind it is functional, cell-based. Conditions: OE33, 72 h. The gist of the method:
as §3

The subject of experiment [13] is KYSE-520 cell line. The experiment in a line: Induction of apoptosis in human KYSE520 cells assessed as increase in apoptotic cells at 3 to 10 uM after 72 hrs by Annexin V-FITC/PI staining based flow cytometry method. In kind it is functional, cell-based. The conditions noted are these: dose 3-10 µM. The method in brief:
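KYSE-520 cells were treated at 3 and 10 μM for 72 h, then analysed by flow cytometry after Annexin V/PI dual staining.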

Nuclear factor NF-kappa-B complex (Homo sapiens), sequence (P19838 whole entry, looked up): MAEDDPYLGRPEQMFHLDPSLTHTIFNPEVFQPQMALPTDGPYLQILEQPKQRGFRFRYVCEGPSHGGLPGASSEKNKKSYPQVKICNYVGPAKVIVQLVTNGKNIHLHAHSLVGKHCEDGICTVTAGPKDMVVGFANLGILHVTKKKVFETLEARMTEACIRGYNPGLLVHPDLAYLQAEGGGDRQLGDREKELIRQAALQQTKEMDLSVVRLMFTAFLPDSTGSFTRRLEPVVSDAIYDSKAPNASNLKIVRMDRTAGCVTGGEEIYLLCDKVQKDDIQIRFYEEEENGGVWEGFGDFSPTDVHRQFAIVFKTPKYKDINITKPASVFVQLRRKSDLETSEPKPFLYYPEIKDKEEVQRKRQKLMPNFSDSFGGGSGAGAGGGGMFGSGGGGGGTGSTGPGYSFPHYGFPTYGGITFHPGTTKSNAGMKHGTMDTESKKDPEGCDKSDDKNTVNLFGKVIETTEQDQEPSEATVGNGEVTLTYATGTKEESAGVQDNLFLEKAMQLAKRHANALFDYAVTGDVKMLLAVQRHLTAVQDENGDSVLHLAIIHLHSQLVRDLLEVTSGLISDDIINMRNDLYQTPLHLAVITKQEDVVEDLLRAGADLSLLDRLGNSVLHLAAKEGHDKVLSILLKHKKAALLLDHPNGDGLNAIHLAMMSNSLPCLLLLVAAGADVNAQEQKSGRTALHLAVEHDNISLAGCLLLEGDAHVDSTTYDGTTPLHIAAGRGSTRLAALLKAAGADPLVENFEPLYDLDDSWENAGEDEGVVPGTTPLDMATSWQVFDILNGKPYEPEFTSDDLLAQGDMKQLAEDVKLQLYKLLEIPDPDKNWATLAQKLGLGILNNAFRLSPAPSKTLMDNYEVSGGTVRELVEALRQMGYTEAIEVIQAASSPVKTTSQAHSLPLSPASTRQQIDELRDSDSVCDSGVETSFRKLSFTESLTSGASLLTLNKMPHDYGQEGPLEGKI
Nuclear factor NF-kappa-B complex (Homo sapiens), sequence (Q00653 whole entry, looked up): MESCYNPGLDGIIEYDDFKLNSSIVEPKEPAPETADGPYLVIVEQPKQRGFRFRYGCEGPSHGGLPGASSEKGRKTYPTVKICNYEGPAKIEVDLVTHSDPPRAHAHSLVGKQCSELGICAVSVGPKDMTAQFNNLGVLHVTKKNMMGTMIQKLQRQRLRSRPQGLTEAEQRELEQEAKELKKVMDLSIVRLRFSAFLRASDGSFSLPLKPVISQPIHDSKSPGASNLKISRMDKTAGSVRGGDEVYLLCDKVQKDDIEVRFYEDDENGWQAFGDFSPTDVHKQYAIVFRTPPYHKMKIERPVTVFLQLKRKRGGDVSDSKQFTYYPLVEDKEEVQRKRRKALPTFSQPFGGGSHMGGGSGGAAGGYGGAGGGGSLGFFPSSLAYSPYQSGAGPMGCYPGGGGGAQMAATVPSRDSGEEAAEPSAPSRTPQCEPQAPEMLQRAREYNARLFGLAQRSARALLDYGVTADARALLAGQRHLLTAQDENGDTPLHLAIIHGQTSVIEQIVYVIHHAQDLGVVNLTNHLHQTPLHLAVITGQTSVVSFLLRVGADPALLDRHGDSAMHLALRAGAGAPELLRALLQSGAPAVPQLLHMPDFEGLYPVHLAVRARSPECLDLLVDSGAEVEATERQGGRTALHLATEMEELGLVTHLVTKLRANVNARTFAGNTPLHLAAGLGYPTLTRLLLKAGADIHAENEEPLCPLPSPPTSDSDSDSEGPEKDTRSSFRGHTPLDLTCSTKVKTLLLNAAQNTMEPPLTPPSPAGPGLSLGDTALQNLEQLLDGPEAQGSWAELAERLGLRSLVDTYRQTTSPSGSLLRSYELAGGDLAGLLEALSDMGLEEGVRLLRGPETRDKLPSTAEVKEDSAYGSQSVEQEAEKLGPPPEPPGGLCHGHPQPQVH
Nuclear factor NF-kappa-B complex (Homo sapiens), sequence (Q04206 whole entry, looked up): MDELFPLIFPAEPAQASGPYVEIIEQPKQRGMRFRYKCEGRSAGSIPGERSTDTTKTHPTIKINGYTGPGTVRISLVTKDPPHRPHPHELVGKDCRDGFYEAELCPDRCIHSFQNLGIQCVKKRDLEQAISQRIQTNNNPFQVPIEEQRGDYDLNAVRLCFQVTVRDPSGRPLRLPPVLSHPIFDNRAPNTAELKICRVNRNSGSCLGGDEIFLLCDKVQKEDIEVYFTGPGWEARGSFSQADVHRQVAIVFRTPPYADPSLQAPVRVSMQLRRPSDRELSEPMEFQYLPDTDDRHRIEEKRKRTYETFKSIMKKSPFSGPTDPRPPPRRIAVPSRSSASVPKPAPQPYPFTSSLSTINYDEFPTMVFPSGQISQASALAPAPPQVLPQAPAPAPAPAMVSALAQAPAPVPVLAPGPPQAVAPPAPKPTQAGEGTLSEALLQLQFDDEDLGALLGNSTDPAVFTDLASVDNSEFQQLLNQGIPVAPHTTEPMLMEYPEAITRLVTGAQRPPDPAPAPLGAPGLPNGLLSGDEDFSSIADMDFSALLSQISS

In the case of `CCN(CC)CCCC(C)Nc1ccnc2cc(Cl)ccc12` (configuration not stated), the result in the experiment with SCC-4 [1] and with SCC-4 [2] was Active.
In the case of `CN(C)C(=O)OC1=C(c2cccc3ccccc23)Oc2ccccc2-n2cccc21`, the IC50 with Ca9-22 was determined as 170 nM; in the experiment on SCC-4 [4] it was 160 nM. For the same molecule, the Activity result in experiment [3] is recorded as “>=70%”.
Turning to `CC(=O)OC1=C(c2cccc3ccccc23)Oc2cc3ccccc3cc2-n2cccc21`, the outcome in the experiment on Emu-TCL1, with HL-60 [5], with HL-60 [6] and in the experiment on HL-60 [9] was Active. In experiment [7], the inhibition entry is “Active”. Besides, the Activity result was “>=50%” in [8] and “>=70%” in [3].
On to `CC(=O)OC1=C(c2cccc3ccccc23)Oc2cc3c(cc2-n2cccc21)OCCO3`, for which the concentration giving a half-maximal response (EC50) in the experiment on NIH3T3 turned out to be 0.1 µM. In addition, the Activity entry in [10] and in experiment [8] was “>=50%” in each case.
On to `CC(=O)OC1=C(c2cccc3ncccc23)Oc2cc3ccccc3cc2-n2cccc21`, for which the result in the experiment with Emu-TCL1, in the experiment on HL-60 [5], with SCC-4 [1], in the experiment with HL-60 [6], with SCC-4 [2] and in the experiment on HL-60 [9] was Active. In addition, in the experiment on KYSE-520 cell line [13], the result was Active. For the same molecule, the half-maximal inhibitory concentration (IC50) in [11] came out at 510 nM; with OE19, 730 nM; in the experiment with KYSE-520 cell line [12], 138 µM; in the experiment with OE33, 320 nM. In [7], the inhibition entry was “Active”. Further, the Activity result in experiment [3] is “>=70%”.
Regarding `CC(=O)OC1=C(c2cccc3ccccc23)Oc2ccc(N3CCN(C)CC3)cc2-n2cccc21`, the result in the experiment with Emu-TCL1 was Active. In addition, the concentration giving a half-maximal response (EC50) with NIH3T3 came to 45 µM. In addition, in experiment [3], the Activity is less than 30%.
On to `O=C(OC1=C(c2cccc3ncccc23)Oc2cc3ccccc3cc2-n2cccc21)c1cccnc1`, for which the outcome with Emu-TCL1, in the experiment on HL-60 [5], with HL-60 [6] and in the experiment with HL-60 [9] was Active. Besides, the 50% effective concentration (EC50) in the experiment with NIH3T3 was found to be 6 µM. Moreover, the Activity entry in [3] is on record as “>=70%”.

For the origin of these results see ChEMBL document CHEMBL5154824, “Design and synthesis of multifunctional microtubule targeting agents endowed with dual pro-apoptotic and anti-autophagic efficacy” (Eur J Med Chem, 2022).
